Experimental findings from ChEMBL document CHEMBL1144749, “Development of 2-t butyl-N-methyl pyrimidones as potent inhibitors of HIV integrase” (Bioorg Med Chem Lett, 2008) are described below.

A value given as a limit tells only on which side of the number the result lay.

The subject of data set [1] is Human immunodeficiency virus 1. As to the kind of experiment: Antiviral activity against HIV1 3b in human MT4 cells assessed as inhibition of viral spread in presence of 10% heat-inactivated fetal bovine serum. It counts as functional. Conditions: Human immunodeficiency virus 1, 3b, read-out: CIC95. Summed up: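 Spread assay: HIV-1 IIIb infection of MT-4 T-lymphoid cells in medium with 10% heat-inactivated FBS. CIC95 is the concentration inhibiting 95% of viral spread. Mean of at least 3 independent experiments.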

Data set [2] concerns the target Human immunodeficiency virus type 1 integrase (Human immunodeficiency virus 1, UniProt Q7ZJM1). As to the kind of experiment: Inhibition of HIV1 recombinant integrase strand transfer activity. The method in brief:
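Strand-transfer assay: inhibitors added after integrase assembly and washes. IC50 is the concentration reducing integrase activity by 50%. Mean of at least three independent experiments.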

In data set [3] the test system is Human immunodeficiency virus 1. As to the kind of experiment: Antiviral activity against HIV1 3b in human MT4 cells assessed as inhibition of viral spread in presence of 50% normal human serum. Type of data set: functional. The following applies: Human immunodeficiency virus 1, 3b, read-out: CIC95. The method in brief:
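Spread assay: HIV-1 IIIb infection of MT-4 T-lymphoid cells run with 50% normal human serum. CIC95 is the concentration inhibiting 95% of viral spread.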

Data set [4] is described as follows: (§1) Oral bioavailability in Sprague-Dawley rat at 3 mg/kg. It counts as ADME, organism-based. The following applies: Sprague-Dawley, in vivo. The method in brief:
(§2)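 Sprague–Dawley rats dosed iv in 20% DMSO/60% PEG400/20% water, or orally as a 1% methylcellulose suspension. Outputs: AUC after po dosing, plasma clearance, terminal-phase plasma half life after iv dosing, oral bioavailability.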

The nature of data set [5]: Terminal half life in Sprague-Dawley rat plasma at 3 mg/kg, iv. On the set-up: dose 3 mg/kg, route intravenous. It counts as ADME, organism-based. The method in brief: as §2
The nature of data set [6]: Clearance in Sprague-Dawley rat plasma at 3 mg/kg, iv and 3 mg/kg, po. Type of data set: ADME, organism-based. The method in brief: as §2
Data set [7] in a line: (§3) AUC in Sprague-Dawley rat at 3 mg/kg, po. Type of data set: ADME, organism-based, Plasma. On the set-up: dose 3 mg/kg, route oral. Conditions: Sprague-Dawley, plasma. The method in brief:
as §2

The species entered for data set [8] is Homo sapiens. In words: Fraction unbound in human plasma proteins after 1 hr.
The nature of data set [9]: Metabolic stability assessed as intrinsic clearance in rat microsome at 1 uM after 90 mins. Conditions: liver microsomes. Type of data set: ADME. The method in brief: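 Compound at 1 µM with microsomes at 1 mg/ml. Substrate degradation followed by LC/MS/MS over a 90 min incubation.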
On the technique in general: Liver microsomes are vesicles of endoplasmic reticulum, rich in cytochrome P450 enzymes.

Data set [10] deals with Rattus norvegicus. Described as §1. Type of data set: ADME, organism-based. The following applies: in vivo. The method in brief:
as §2

Data set [11] concerns Rattus norvegicus. The description is as §3. Type of data set: ADME, organism-based, Plasma. Also on record: dose 3 mg/kg, route oral. Conditions: in vivo. The method in brief: as §2

Chain of Human immunodeficiency virus type 1 integrase (Q7ZJM1 whole entry): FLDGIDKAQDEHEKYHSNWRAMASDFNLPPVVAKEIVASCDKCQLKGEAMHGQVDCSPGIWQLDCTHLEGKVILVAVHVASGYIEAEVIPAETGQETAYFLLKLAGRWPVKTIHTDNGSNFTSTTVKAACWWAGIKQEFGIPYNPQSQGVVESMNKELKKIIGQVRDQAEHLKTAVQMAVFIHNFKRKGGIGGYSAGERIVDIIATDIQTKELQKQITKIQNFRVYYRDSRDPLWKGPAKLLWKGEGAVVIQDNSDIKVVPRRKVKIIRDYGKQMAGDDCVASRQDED

Take `O=C(NCc1ccc(F)cc1)c1nc(-c2cccs2)nc(O)c1O`: in data set [1], the IC95 is more than 10000 nM.

Consider `Cn1c(C(C)(C)C)nc(C(=O)NCc2ccc(F)cc2C(N)=O)c(O)c1=O`, for which, in data set [2], the IC50 (in general, the point on the concentration scale where inhibition reaches its midpoint) was determined as 20 nM. The IC95 in [1] and in data set [3] was 10 nM each time. In addition, the bioavailability (in general, the share of a dose that reaches the circulation, judged against a reference dose that is usually intravenous) in data set [4] turned out to be 23%. Further, the half-life (commonly the time in which the quantity being followed falls by half) in data set [5] is 3.6 h. In data set [6], this compound gave a clearance of 55 mL/min/kg. Besides, the AUC – broadly, concentration integrated over time – in [7] was 0.6 µM·h. Besides, the fraction unbound (usually free concentration divided by total concentration) at 1 h in data set [8] amounted to 0.06.

Turning to `Cn1c(C(C)(C)C)nc(C(=O)NCc2ccc(F)cc2S(C)(=O)=O)c(O)c1=O`, the IC50 in [2] stood at 20 nM. Further, the IC95 in data set [1] was found to be 10 nM; in data set [3] it was 20 nM. This compound also had a bioavailability in data set [4] of 17%. Moreover, the half-life in data set [5] was 1.8 h. The clearance in [6] was 37 mL/min/kg. The AUC in [7] is 0.6 µM·h. Besides, the microsomal CLint (usually a measure of how fast metabolising enzymes remove a compound, apart from limits set by blood flow) at 1 µM in [9] was determined as 63 µL/min/mg.

`CCOc1ccccc1CNC(=O)c1nc(C(C)(C)C)n(C)c(=O)c1O`: in data set [2], the IC50 turned out to be 20 nM. Also, the IC95 in [1] is 120 nM; in data set [3] it was 500 nM.

Regarding `CC(C)(C)c1nc(O)c(O)c(C(=O)NCc2ccc(F)cc2S(C)(=O)=O)n1`, in data set [2], the concentration for half-maximal inhibition (IC50) was found to be 60 nM.

For `CCOc1ccccc1CNC(=O)c1nc(C(C)(C)C)nc(O)c1O`, the IC50 in [2] is 10 nM. Also, the IC95 in data set [1] is 1000 nM; in [3], more than 1000 nM.

Consider `CC(C)(C)c1nc(O)c(O)c(C(=O)NCc2cccc3cc[nH]c23)n1`, for which, in data set [2], the IC50 was 10 nM. In addition, the IC95 in data set [1] and in [3] was more than 1000 nM throughout.

Turning to `CC(C)(C)c1nc(O)c(O)c(C(=O)NCc2ccc(F)cc2)n1`, the IC50 in [2] was 10 nM. Also, the figures for the IC95 in data set [1] and in data set [3] were 250 nM and 2500 nM, respectively.

In the case of `CC(C)NC(=O)c1cc(F)ccc1CNC(=O)c1nc(C(C)(C)C)n(C)c(=O)c1O`, in data set [2], the IC50 was 90 nM. For the same compound, the IC95 in [1] and in data set [3] was 60 nM throughout. In data set [10], this compound displayed an F of 44%. In [5], this compound gave a half-life of 1.6 h. Further, the AUC in data set [11] turned out to be 3.5 µM·h. In addition, the fraction unbound at 1 h in [8] came out at 0.01.

Take `Cc1noc(-c2cc(F)ccc2CNC(=O)c2nc(C(C)(C)C)n(C)c(=O)c2O)n1`: the IC50 in data set [2] was 20 nM. Also, the IC95 in data set [1] was 20 nM; in data set [3], 120 nM.

On to `Cn1c(C(C)(C)C)nc(C(=O)NCc2ccc(F)cc2C(=O)NCC(F)(F)F)c(O)c1=O`, for which the IC50 in data set [2] was 90 nM. Further, the IC95 was determined as 30 nM in data set [1] and 120 nM in data set [3]. This compound registered a fraction unbound at 1 h in data set [8] of 0.01.

For the compound `Cn1c(C(C)(C)C)nc(C(=O)NCc2ccc(F)cc2C(=O)N2CCCC2)c(O)c1=O`, the IC50 in data set [2] is 230 nM. Moreover, the IC95 in data set [1] and in data set [3] was 120 nM in each case.

For `Cc1noc(-c2cc(F)ccc2CNC(=O)c2nc(C(C)(C)C)nc(O)c2O)n1`, the IC50 in data set [2] turned out to be 20 nM. The IC95 is 120 nM in data set [1] and more than 1000 nM in data set [3].

As to `CN1CCN(C(=O)c2cc(F)ccc2CNC(=O)c2nc(C(C)(C)C)n(C)c(=O)c2O)CC1`, the IC50 in data set [2] was determined as 490 nM. Besides, the IC95 in data set [1] and in [3] was 120 nM throughout. In [8], the fraction unbound at 1 h was 0.34.

`Cn1c(C(C)(C)C)nc(C(=O)NCc2ccc(F)cc2)c(O)c1=O`: the IC50 in [2] was 10 nM. In addition, the values for the IC95 in data set [1] and in [3] were 120 nM and 370 nM, respectively.

Turning to `Cn1c(C(C)(C)C)nc(C(=O)NCc2cccc3cc[nH]c23)c(O)c1=O`, in [2], the IC50 came out at 20 nM. For the same compound, the IC95 in [1] was 1000 nM; in [3], more than 1000 nM.

`CNC(=O)c1cc(F)ccc1CNC(=O)c1nc(C(C)(C)C)nc(O)c1O`: in data set [2], the IC50 was 20 nM.

For `CCNC(=O)c1cc(F)ccc1CNC(=O)c1nc(C(C)(C)C)n(C)c(=O)c1O`, the IC50 in data set [2] is 70 nM. Further, the IC95 in [1] and in data set [3] was 20 nM throughout. In addition, the bioavailability in [4] was 30%. This compound also gave a half-life in [5] of 2.6 h. The compound further returned a clearance in data set [6] of 21 mL/min/kg. Besides, the AUC in data set [7] came to 1.8 µM·h. For the same compound, in [8], the unbound share (fraction unbound) at 1 h was determined as 0.03.

In the case of `CN(C)C(=O)c1cc(F)ccc1CNC(=O)c1nc(C(C)(C)C)n(C)c(=O)c1O`, the IC50 in [2] is 180 nM. In addition, the IC95 in data set [1] and in data set [3] was 30 nM in each case. The compound also came in with a fraction unbound at 1 h in [8] of 0.18.

For `CNC(=O)c1cc(F)ccc1CNC(=O)c1nc(C(C)(C)C)n(C)c(=O)c1O`, the IC50 in data set [2] worked out at 20 nM. Besides, the IC95 in [1] and in data set [3] was 10 nM each time. The compound also gave a bioavailability in data set [4] of 18%. The half-life in data set [5] was 1.6 h. The clearance in [6] is 24 mL/min/kg. The same compound registered an AUC in data set [7] of 1.4 µM·h. Also, the microsomal CLint at 1 µM in [9] was determined as 16 µL/min/mg. Further, the fraction unbound at 1 h in data set [8] came to 0.07.

For the compound `CCCNC(=O)c1cc(F)ccc1CNC(=O)c1nc(C(C)(C)C)n(C)c(=O)c1O`, in data set [2], the IC50 is 70 nM. In addition, the values for the IC95 in data set [1] and in [3] were 30 nM and 60 nM, respectively. The compound further registered a fraction unbound at 1 h in data set [8] of 0.02.
